The values that follow come from ChEMBL document CHEMBL1123768, “Synthesis and characterization of all four isomers of the muscarinic agonist 2'-methylspiro[1-azabicyclo[2.2.2]octane-3,4'-[1,3]dioxolane]” (J Med Chem, 1987).

SMILES strings stand for the structures.

Assay [1] is filed under the species Cavia porcellus. Kind of assay: (§1) Determined for potency (muscarinic agonistic activity) expressed in guinea pig isolated atria in vitro. The following applies: read-out: Log EC50 (converted).
The species named for assay [2] is Cavia porcellus. Kind of assay: Functional efficacy compared to 1 uM muscarine and the maximum response to carbachol in guinea pig ileum. A digest of the protocol:
(§2)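 Agonist-evoked contractions were recorded and concentration–response curves built. EC50 is the concentration giving 50% of that tissue's own maximum, reported as −log EC50 (M).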

The species named for assay [3] is Rattus norvegicus. In words: (§3) Determined for potency (muscarinic agonistic activity) expressed in superior cervical ganglion in vitro. The following applies: for EC50: Rattus norvegicus, Superior cervical ganglion. It counts as functional. Put shortly: (§4)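 Potentials were recorded by grease-gap between the ganglion body and the internal carotid nerve. Semicumulative concentration–response curves used 1-min agonist superfusions every 10 min. Potency is given as −log EC50 (M). Efficacy is the ratio to the maximum response to 1 µM (±)-muscarine chloride.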

The species entered for assay [4] is Cavia porcellus. Kind of assay: (§5) Determined for potency (muscarinic agonistic activity) expressed in guinea pig ileum in vitro. As to conditions: read-out: Log EC50 (converted).
For assay [5], the species on record is Cavia porcellus. In words: Functional efficacy compared to 1 uM muscarine and the maximum response to carbachol in guinea pig isolated atria.
Assay [6] is filed under the species Rattus norvegicus. In words: Determined for Functional efficacy compared to 1 uM muscarine in superior cervical ganglion. A digest of the protocol: as §4
Assay [7] concerns the target T1, Muscarinic acetylcholine receptor M2 (Rattus norvegicus) (UniProt P10980).
T1 sequence (whole entry): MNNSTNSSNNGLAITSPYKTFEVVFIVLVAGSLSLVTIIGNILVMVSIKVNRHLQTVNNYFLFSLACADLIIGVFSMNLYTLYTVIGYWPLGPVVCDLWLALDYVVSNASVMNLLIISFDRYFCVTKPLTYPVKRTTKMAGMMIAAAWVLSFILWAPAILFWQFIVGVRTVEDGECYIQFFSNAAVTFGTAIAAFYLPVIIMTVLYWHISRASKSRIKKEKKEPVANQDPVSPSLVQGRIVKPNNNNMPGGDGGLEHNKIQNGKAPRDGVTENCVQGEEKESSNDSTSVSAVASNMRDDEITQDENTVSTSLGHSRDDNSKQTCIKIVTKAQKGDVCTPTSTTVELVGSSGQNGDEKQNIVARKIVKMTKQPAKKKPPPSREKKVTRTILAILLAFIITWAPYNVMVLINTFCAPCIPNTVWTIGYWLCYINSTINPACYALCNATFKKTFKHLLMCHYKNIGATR

The target in assay [8] is T2, Muscarinic acetylcholine receptor M1 (Rattus norvegicus) (UniProt P08482).
T2 sequence (whole entry): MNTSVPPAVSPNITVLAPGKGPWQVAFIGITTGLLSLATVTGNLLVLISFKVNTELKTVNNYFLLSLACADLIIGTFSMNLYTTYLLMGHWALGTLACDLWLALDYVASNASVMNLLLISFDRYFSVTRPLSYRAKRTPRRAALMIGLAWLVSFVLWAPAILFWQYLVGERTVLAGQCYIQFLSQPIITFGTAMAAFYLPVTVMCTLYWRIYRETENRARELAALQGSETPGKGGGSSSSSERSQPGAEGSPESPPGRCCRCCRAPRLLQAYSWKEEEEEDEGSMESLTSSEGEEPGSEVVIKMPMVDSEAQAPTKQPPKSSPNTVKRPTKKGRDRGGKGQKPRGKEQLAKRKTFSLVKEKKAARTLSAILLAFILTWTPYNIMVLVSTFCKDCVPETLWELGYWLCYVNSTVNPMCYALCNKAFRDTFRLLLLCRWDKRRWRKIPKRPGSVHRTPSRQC

A short description of assay [9]: as §3. It is filed as functional, tissue-based, Rattus norvegicus. Put shortly:
as §4

For assay [10], the species on record is Cavia porcellus. The assay is described as §5. It counts as functional. A digest of the protocol: as §2
The species named for assay [11] is Cavia porcellus. Described as §1. It is filed as functional.
For assay [12], the target named is T2, Muscarinic acetylcholine receptor M1 (Rattus norvegicus). The source holds these as a separate data set.
Assay [13] concerns the target T1, Muscarinic acetylcholine receptor M2 (Rattus norvegicus). The source holds these as a separate data set.

A word on the EC50: it is the concentration giving half of the maximal effect. Consider `C[C@@H]1OCC2(CN3CCC2CC3)O1.C[C@H]1OCC2(CN3CCC2CC3)O1` (some centres undefined) [listing 1 of 2 here], for which the half-maximal effective concentration (EC50) in assay [1] is 21.9 µM; in assay [3], 5.75 µM; in assay [4], 3.31 µM. Further, the FE in assay [2] came to 0.8; in [5], 0.8; in [6] it was 0.7.
Consider `C[C@@H]1OCC2(CN3CCC2CC3)O1.C[C@H]1OCC2(CN3CCC2CC3)O1` (some centres undefined) [listing 2 of 2 here], for which the K app in [7] is 8.4 µM; in assay [8], 5.9 µM.
On to `C[C@@H]1OCC2(CN3CCC2CC3)O1` (stereo in doubt; 1A1) [listing 1 of 2 here], for which the K app in assay [7] was found to be 64 µM; in assay [8], 55 µM.
On to `C[N+](C)(C)CCOC(N)=O.[Cl-]` [CARBACHOL], for which the EC50 in assay [1] was 0.209 µM; in assay [4], 0.102 µM. Also, the FE in assay [2] and in assay [5] was 1 in each case. Moreover, the figures for the K app in [7] and in assay [8] were 1.9 µM and 45 µM, respectively.
`CC1OCC2(CN3CCC2CC3)O1` (centres undefined) [listing 1 of 2 here]: the FE in assay [2] worked out at 0.8; in assay [5], 0.8; in assay [6], 0.7. The “Log EC50” value in assay [9] is listed as -4.83. In addition, the EC50 in [10] is 6.31 µM; in assay [11] it was 83.2 µM.
Turning to `C[C@H]1OCC2(CN3CCC2CC3)O1` (stereo in doubt; 1B1), the EC50 in assay [1] is 14.8 µM; in [4], 2.19 µM. The FE in assay [2], in [5] and in assay [6] was 0.8 throughout. Moreover, in [3], the “Log EC50” value is recorded as -5.25. The figures for the K app in assay [7] and in assay [8] were 2.2 µM and 2.7 µM, respectively.
Consider `C[C@@H]1O[C@H](C[N+](C)(C)C)C[C@H]1O` [MUSCARINE], for which, in [3], the response was half-maximal at 0.17 µM (EC50). Besides, the results for the K app in [7] and in assay [8] were 2.3 µM and 28 µM, respectively. Besides, the FE in assay [6] was 1.1.
Consider `C[C@@H]1OCC2(CN3CCC2CC3)O1` (stereo in doubt; 1A1) [listing 2 of 2 here], for which, in assay [3], the “Log EC50” value was less than -4.
For the molecule `CC1OCC2(CN3CCC2CC3)O1` (centres undefined) [listing 2 of 2 here], the K app in assay [12] came out at 6.8 µM; in assay [13], 13 µM.
Turning to `C[C@@H]1OCC2(CN3CCC2CC3)O1` (stereo in doubt; 1B2) [listing 1 of 2 here], the results for the K app in assay [7] and in [8] were 8.5 µM and 4.1 µM, respectively.
For `CC1OCC2(CN3CCC2CC3)O1` (single isomer, unassigned) [listing 1 of 2 here] the same measures were 92 µM and 66 µM.
For the molecule `C[C@@H]1OCC2(CN3CCC2CC3)O1` (stereo in doubt; 1B2) [listing 2 of 2 here], the EC50 was 100 µM in [1] and 20 µM in assay [4]. Besides, the FE in assay [2] was determined as 0.7; in assay [5], 0.2; in [6], 0.7. In addition, the “Log EC50” value in assay [3] is -4.56.
As to `CC1OCC2(CN3CCC2CC3)O1` (single isomer, unassigned) [listing 2 of 2 here], in [3], the “Log EC50” value was less than -4. The EC50 in [10] is greater than 316 µM.
